Laboratory results reported in ChEMBL document CHEMBL1153621, “Regioselective reaction: synthesis, characterization and pharmacological studies of some new Mannich bases derived from 1,2,4-triazoles” (2009).
≈ marks a conversion by molar mass, not a printed value.

Experiments:
Format in all cases: functional
Bacillus subtilis = assay: Antibacterial activity against Bacillus subtilis after 16 to 18 hrs by serial dilution method
Method in brief: (§1)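 MIC by serial dilution: compound dissolved in serially diluted DMF, a standard drop of prepared culture added to each dilution, incubated 16–18 h at 37 °C; MIC taken as the endpoint.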

Pseudomonas aeruginosa = assay: Antibacterial activity against Pseudomonas aeruginosa after 16 to 18 hrs by serial dilution method; method in brief: as §1
Candida albicans = assay: Antifungal activity against Candida albicans after 16 to 18 hrs by serial dilution method; method in brief: as §1
Escherichia coli = assay: Antibacterial activity against Escherichia coli after 16 to 18 hrs by serial dilution method; method in brief: as §1
Staphylococcus aureus = assay: Antibacterial activity against Staphylococcus aureus after 16 to 18 hrs by serial dilution method; method in brief: as §1

`Cc1ccc(-c2n[nH]cc2/C=N/n2c(-c3ccccc3)nn(CN3CCN(C)CC3)c2=S)cc1` was tested, and the MIC (Bacillus subtilis) was 12.5 µg/mL (≈ 26.4 µM), the MIC (Pseudomonas aeruginosa) was 3 µg/mL (≈ 6.35 µM) and the MIC (Candida albicans) was 3 µg/mL (≈ 6.35 µM). For the same molecule, the MIC (Escherichia coli) was 6 µg/mL (≈ 12.7 µM) and the MIC (Staphylococcus aureus) was 6 µg/mL (≈ 12.7 µM).
`CCCc1nn(CN2CCN(C)CC2)c(=S)n1/N=C/c1c[nH]nc1-c1ccc(Cl)cc1` was tested, and the MIC (Bacillus subtilis) was 3 µg/mL (≈ 6.54 µM), the MIC (Pseudomonas aeruginosa) was 3 µg/mL (≈ 6.54 µM) and the MIC (Candida albicans) was 3 µg/mL (≈ 6.54 µM). The MIC (Escherichia coli) was 3 µg/mL (≈ 6.54 µM) and the MIC (Staphylococcus aureus) was 3 µg/mL (≈ 6.54 µM).
`COc1ccc(-c2n[nH]cc2/C=N/n2c(C)nn(CN3CCN(C)CC3)c2=S)cc1` showed an MIC (Bacillus subtilis) of 6 µg/mL (≈ 14.1 µM), an MIC (Pseudomonas aeruginosa) of 1.5 µg/mL (≈ 3.52 µM) and an MIC (Candida albicans) of 6 µg/mL (≈ 14.1 µM). For the same molecule, the MIC (Escherichia coli) was 6 µg/mL (≈ 14.1 µM) and the MIC (Staphylococcus aureus) was 6 µg/mL (≈ 14.1 µM).
`Cc1n[nH]cc1/C=N/n1c(-c2ccccc2)nn(CN2CCN(C)CC2)c1=S` was tested, and the MIC (Bacillus subtilis) was 12.5 µg/mL (≈ 31.5 µM), the MIC (Pseudomonas aeruginosa) was 12.5 µg/mL (≈ 31.5 µM) and the MIC (Candida albicans) was 6 µg/mL (≈ 15.1 µM). It also gave an MIC (Escherichia coli) of 6 µg/mL (≈ 15.1 µM) and an MIC (Staphylococcus aureus) of 12.5 µg/mL (≈ 31.5 µM).
`CCCc1nn(CN2CCN(C)CC2)c(=S)n1/N=C/c1c[nH]nc1-c1ccc(OC)cc1` was tested, and the MIC (Bacillus subtilis) was 12.5 µg/mL (≈ 27.5 µM), the MIC (Pseudomonas aeruginosa) was 6 µg/mL (≈ 13.2 µM) and the MIC (Candida albicans) was 6 µg/mL (≈ 13.2 µM). The MIC (Escherichia coli) was 12.5 µg/mL (≈ 27.5 µM) and the MIC (Staphylococcus aureus) was 6 µg/mL (≈ 13.2 µM).
Molecule `Cc1ccc(-c2n[nH]cc2/C=N/n2c(C)nn(CN3CCN(C)CC3)c2=S)cc1` has an MIC (Bacillus subtilis) of 6 µg/mL (≈ 14.6 µM), an MIC (Pseudomonas aeruginosa) of 12.5 µg/mL (≈ 30.4 µM) and an MIC (Candida albicans) of 6 µg/mL (≈ 14.6 µM). For the same molecule, the MIC (Escherichia coli) was 6 µg/mL (≈ 14.6 µM) and the MIC (Staphylococcus aureus) was 12.5 µg/mL (≈ 30.4 µM).
In the case of `CCCc1nn(CN2CCN(C)CC2)c(=S)n1/N=C/c1c[nH]nc1-c1ccccc1`, the MIC (Bacillus subtilis) is reported as 6 µg/mL (≈ 14.1 µM), the MIC (Pseudomonas aeruginosa) is reported as 12.5 µg/mL (≈ 29.4 µM) and the MIC (Candida albicans) is reported as 6 µg/mL (≈ 14.1 µM). The MIC (Escherichia coli) was 12.5 µg/mL (≈ 29.4 µM) and the MIC (Staphylococcus aureus) was 6 µg/mL (≈ 14.1 µM).
`Cc1n[nH]cc1/C=N/n1c(C)nn(CN2CCN(C)CC2)c1=S` was tested, and the MIC (Bacillus subtilis) was 6 µg/mL (≈ 17.9 µM), the MIC (Pseudomonas aeruginosa) was 6 µg/mL (≈ 17.9 µM) and the MIC (Candida albicans) was 6 µg/mL (≈ 17.9 µM). The MIC (Escherichia coli) was 6 µg/mL (≈ 17.9 µM) and the MIC (Staphylococcus aureus) was 12.5 µg/mL (≈ 37.4 µM).
`COc1ccc(-c2n[nH]cc2/C=N/n2c(-c3ccccc3)nn(CN3CCN(C)CC3)c2=S)cc1` gave an MIC (Bacillus subtilis) of 6 µg/mL (≈ 12.3 µM), an MIC (Pseudomonas aeruginosa) of 3 µg/mL (≈ 6.14 µM) and an MIC (Candida albicans) of 6 µg/mL (≈ 12.3 µM). It also gave an MIC (Escherichia coli) of 6 µg/mL (≈ 12.3 µM) and an MIC (Staphylococcus aureus) of 6 µg/mL (≈ 12.3 µM).
With `Cc1nn(CN2CCN(C)CC2)c(=S)n1/N=C/c1c[nH]nc1-c1ccccc1` the MIC (Bacillus subtilis) was 6 µg/mL (≈ 15.1 µM), the MIC (Pseudomonas aeruginosa) was 6 µg/mL (≈ 15.1 µM) and the MIC (Candida albicans) was 6 µg/mL (≈ 15.1 µM). For the same molecule, the MIC (Escherichia coli) was 12.5 µg/mL (≈ 31.5 µM) and the MIC (Staphylococcus aureus) was 6 µg/mL (≈ 15.1 µM).
With `CCCc1nn(CN2CCN(C)CC2)c(=S)n1/N=C/c1c[nH]nc1-c1ccc(C)cc1` the MIC (Bacillus subtilis) was 12.5 µg/mL (≈ 28.5 µM), the MIC (Pseudomonas aeruginosa) was 6 µg/mL (≈ 13.7 µM) and the MIC (Candida albicans) was 6 µg/mL (≈ 13.7 µM). The MIC (Escherichia coli) was 6 µg/mL (≈ 13.7 µM) and the MIC (Staphylococcus aureus) was 6 µg/mL (≈ 13.7 µM).
`CN1CCN(Cn2nc(-c3ccccc3)n(/N=C/c3c[nH]nc3-c3ccccc3)c2=S)CC1` was tested, and the MIC (Bacillus subtilis) was 12.5 µg/mL (≈ 27.3 µM), the MIC (Pseudomonas aeruginosa) was 6 µg/mL (≈ 13.1 µM) and the MIC (Candida albicans) was 6 µg/mL (≈ 13.1 µM). The MIC (Escherichia coli) was 6 µg/mL (≈ 13.1 µM) and the MIC (Staphylococcus aureus) was 6 µg/mL (≈ 13.1 µM).
`OC(Cn1cncn1)(Cn1cncn1)c1ccc(F)cc1F` [FLUCONAZOLE] showed an MIC (Candida albicans) of 6 µg/mL (≈ 19.6 µM).
Work on `NC(=O)N/N=C/c1ccc([N+](=O)[O-])o1` [NITROFURAZONE] yielded an MIC (Bacillus subtilis) of 12.5 µg/mL (≈ 63.1 µM), an MIC (Pseudomonas aeruginosa) of 12.5 µg/mL (≈ 63.1 µM) and an MIC (Escherichia coli) of 6 µg/mL (≈ 30.3 µM). For the same molecule, the MIC (Staphylococcus aureus) was 12.5 µg/mL (≈ 63.1 µM).
